Compound activity as filed in PubChem BioAssay.
mIAP act – increases mouse intestinal alkaline phosphatase activity | muIAP, CDP-Star luminescence, 30 min; active compounds read high; 1 = vehicle-only enzyme signal, 0 = enzyme-free wells | activation factor at 10 µM | 330,000 compounds, 0.24% hits;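 active = activation factor of at least 2 at 20 µM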
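System: Mouse IAP enzyme | Also added: CDP-Star substrate | Dosing: Compounds dispensed in DMSO | Schedule: 30 min enzyme-substrate-compound incubation at room temperature | Technique: Chemiluminescence readout | Control set: DMSO-only wells and no-enzyme negative control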
hIAP block – blocks human intestinal alkaline phosphatase. purified IAP, CDP-Star luminescence, 30 min. P09923. 330,000 compounds, 0.12% hits. inhibition, % at 10 µM. AID 2544;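 active = inhibition reaching a set limit with compound at 10 µM in the primary screen, cut at about 35% in these data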;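 also: plate controls were DMSO wells with enzyme for no effect and no-enzyme buffer wells for full effect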
Target sequence (P09923 whole entry, looked up): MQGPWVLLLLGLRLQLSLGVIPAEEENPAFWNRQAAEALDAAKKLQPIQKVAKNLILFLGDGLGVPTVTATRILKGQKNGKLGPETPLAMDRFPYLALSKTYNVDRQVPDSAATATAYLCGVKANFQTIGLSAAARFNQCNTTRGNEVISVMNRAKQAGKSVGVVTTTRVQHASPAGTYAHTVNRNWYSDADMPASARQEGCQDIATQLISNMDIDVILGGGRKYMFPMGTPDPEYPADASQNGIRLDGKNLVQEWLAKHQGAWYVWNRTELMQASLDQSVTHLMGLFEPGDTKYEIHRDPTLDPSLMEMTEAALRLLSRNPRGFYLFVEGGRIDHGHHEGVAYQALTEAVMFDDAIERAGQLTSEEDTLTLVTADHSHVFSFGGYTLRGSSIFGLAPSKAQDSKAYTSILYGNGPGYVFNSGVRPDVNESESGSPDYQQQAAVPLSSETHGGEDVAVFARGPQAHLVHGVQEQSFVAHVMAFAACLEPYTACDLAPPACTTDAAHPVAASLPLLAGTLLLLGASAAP
hIAP act – increases human intestinal alkaline phosphatase activity; P09923; purified human IAP, CDP-Star luminescence, 30 min; active compounds read high; 1 = vehicle-only enzyme, 0 = enzyme-free background; activation factor at 10 µM; 330,000 compounds, 0.16% hits; AID 2524;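 active = activation factor of the enzyme at least 2-fold when tested at 20 µM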
bIAP act – intestinal alkaline phosphatase (bovine) activation; activation factor at 20 µM; 200,000 compounds, 0.17% hits; purified bovine IAP, CDP-star luminescence, 30 min; active compounds read high; fold of DMSO-control signal, blank-subtracted;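 active = activation factor of 2 or more at 20 µM, a signal rise over negative controls twice the positive control's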
mIAP inh – blocks mouse intestinal alkaline phosphatase. purified mouse IAP, CDP-Star luminescence, 30 min. inhibition, % at 10 µM. 330,000 compounds, 0.2% hits. AID 2806;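 active = inhibition of at least 40% at 10 µM in the primary screen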;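 also: plate controls were DMSO with enzyme for no effect and no enzyme wells for full effect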
bIAP inh – blocks bovine intestinal alkaline phosphatase activity; inhibition, % at 20 µM; purified bovine IAP, CDP-star luminescence, 30 min; AID 1019; 190,000 tested, under 10 active;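 active = over 50% inhibition of intestinal alkaline phosphatase at 20 µM in the single-dose screen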
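System: Purified bovine intestinal alkaline phosphatase (IAP) enzyme | Input: IAP diluted 1/65,000,000 in the well | Also added: CDP-star chemiluminescent phosphatase substrate, 30 µM final | Dosing: 20 µM single dose | Times: Enzyme reaction for 30 min at room temperature | Detection: Luminescence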
* hit, by the source's call; i = inactive; . = no result shown. In the library only some 0.72% were active in any assay of this set; here they are far more common.

SMILES	mIAP act	hIAP block	hIAP act	bIAP act	mIAP inh	bIAP inh
CC(NC(=S)Nc1cccc(C(F)(F)F)c1)C(C)(C)C (centres undefined)	3.7*	-17	1.2	0.8	-266	15
Cc1cc(C)c(NC(=O)c2ccc(CN3CCc4ccccc4C3)cc2)c(C)c1	1	7	0.93	2.1*	-4	-107
CCOC(=O)c1ccc(NC(=O)NC2CCN(CC(=O)NCc3ccc4c(c3)OCO4)CC2)cc1	2.3*	-3	1	1.2	-127	-24
COc1ccc(C(=O)NC(C)C2CC3CCC2C3)c(OC)c1 (centres undefined)	1	0	1	.	-1	.
Cc1cc(C)c(NC(=S)NC(NC(=O)c2ccccc2)C(Cl)(Cl)Cl)c(C)c1 (centres undefined)	2.5*	1	0.99	0.9	-152	8
CNC(=O)Nc1cccc(C(F)(F)F)c1	0.91	6	0.94	0.9	9	6
N#CCc1ccc(NC(=O)Nc2cccc(Cl)c2)cc1	2.8*	-39	1.4	0.9	-176	7
COc1ccc(CN(CC2CCC(C(=O)O)CC2)C(=S)Nc2ccccc2OC)cc1 (centres undefined)	0.95	-3	1	1.1	5	-7
CC1CCCCC1NC(=S)Nc1ccc(SC(F)F)cc1 (centres undefined)	3.3*	-10	1.1	0.8	-227	21
Cc1ccc(S(=O)(=O)Nc2ccc3c(c2)CC(=O)N([C@H](C)CO)C[C@@H](C)[C@H](CN(C)S(=O)(=O)c2ccccc2)O3)cc1	0.97	-7	1.1	.	3	.
O=C(Nc1ccc(F)cc1)Nc1csc2ccccc12	2.3*	-24	1.2	.	-132	.
CSc1ccccc1NC(=O)Nc1ccc(F)c(Cl)c1	2.3*	20	0.81	1	-128	1
CCC1=NN2C(=N)/C(=C/c3c(C)nn(-c4ccccc4)c3Cl)C(=O)N=C2S1	1.1	-6	1.1	0.9	-8	5
C=CCN1C(=O)C(=O)N(CC(=O)NCC(=O)Nc2ccc(F)c(F)c2F)C1=O	0.9	4	0.96	.	10	.
COc1ccc(CNc2ccc(C)c(C)c2)cc1	1	-4	1	0.9	-1	8
O=C(Nc1ccccc1-c1ccccc1)NC1CC2CCCC(C1)N2CCc1ccccc1 (centres undefined)	2.3*	10	0.9	1.1	-131	-8
O=c1oc2cc([N+](=O)[O-])ccc2nc1/C=C(\O)c1cccc(Br)c1	0.82	23	0.77	.	18	.
COC(=O)c1ccc2c(c1)C(C)(C)C(/C=C/c1ccc(O)cc1)=[N+]2C	0.89	50*	0.5	0.2	12	.
CCOC(=O)/C(=N/Nc1ccccc1)c1csc(Nc2ccccc2)n1	0.83	1	0.99	0.7	17	33
O=C(Nc1nc(-c2ccco2)c(-c2ccco2)s1)c1cnccn1	0.56	-21	1.2	.	44*	.
CN1CCC(=NNC(=O)C(=O)NC(C)(C)C)CC1	0.91	4	0.96	3.8*	9	-276
C/C=N/NC(=O)c1cc(Br)ccc1O	1	-23	1.2	1.2	0	-18
O=C1/C(=C/c2ccc(O)c(O)c2)SC(=S)N1Nc1ccccc1	.	.	.	0.5	.	.
Cc1ccc(Cl)c(OCC(=O)Nc2ccc3c(c2)OCCO3)c1	0.96	6	0.94	0.9	4	10
CC(=O)NC(=S)NNC(=O)CCc1ccccc1	0.96	-67	1.7	2.2*	4	-118
SMILES	mIAP act	hIAP block	hIAP act	bIAP act	mIAP inh	bIAP inh
Cc1cccc(C)c1OCc1cc(C(=O)N(C)CCc2ccccn2)no1	0.86	3	0.97	.	14	.
COc1cc([C@H]2c3[nH]c4ccccc4c3C[C@H]3C(=O)N4[C@@H](c5cc(OC)c(OC)c(OC)c5)c5[nH]c6ccccc6c5C[C@H]4C(=O)N23)cc(OC)c1OC	3.8*	-9	1.1	0.6	-276	36
CCn1c(NCc2cc(Br)ccc2NS(=O)(=O)c2ccc(C)cc2)nc2ccccc21	2.1*	-7	1.1	1.5	-110	-45
Fc1ccc(-c2n[nH]c(=S)n2/N=C/c2c[nH]c3ccccc23)cc1	1.2	-28	1.3	2.1*	-16	-113
COc1ccc(OC)c(C(=O)NC(CC(N)=O)c2ccc(NCc3ccc(F)c(F)c3)c([N+](=O)[O-])c2)c1 (centres undefined)	0.52	8	0.92	.	48*	.
CCc1cc(=O)oc2cc(OC(C)C(=O)NCc3ccccn3)ccc12 (centres undefined)	0.96	1	0.99	.	4	.
CC(=O)Nc1ccc(S(=O)(=O)NCC(=O)NNC(=O)COc2c(C)cccc2C)cc1	0.59	-83	1.8	.	41*	.
Cc1ccc(OCc2cc(C(=O)N3CC4C[C@@H]5CC3C[C@H](C4)C5)no2)cc1C	1	-40	1.4	.	0	.
CCC(CC)NC(=O)CN1CCN(S(=O)(=O)c2cccs2)CC1	0.94	12	0.88	.	6	.
Cc1ccc(/C=c2\sc3nc(-c4ccccc4Br)nn3c2=O)o1	0.51	20	0.8	1	49*	3
CC(C)C1Cc2c(C#N)c(N)sc(=S)c2CO1 (centres undefined)	0.6	-10	1.1	0.6	40*	37
COc1ccccc1NC(=O)CN1CCN(C2c3ccccc3-c3ccccc32)CC1	1.1	-10	1.1	2*	-9	-96
CC1CCCC(NC(=O)CSc2n[nH]c(=O)n2Cc2ccccc2)C1C (centres undefined)	1	-4	1	.	0	.
Cc1cc(/C=N/n2cnnc2)c(C)n1-c1ccc(OCc2ccc(Cl)cc2Cl)cc1	1.2	-23	1.2	2.5*	-18	-148
CC1=C(C(=O)OCc2ccccc2)C(c2ccc(N(C)C)cc2)NC(=O)N1 (centres undefined)	0.97	20	0.8	2.8*	3	-184
COC(=O)c1sccc1NC(=O)Nc1cccc([N+](=O)[O-])c1	0.34	-5	1.1	.	66*	.
O=C1CC(c2ccco2)CC(O)=C1C=Nc1cc(Cl)ccc1Cl (centres undefined)	0.6	2	0.98	1	40	-2
Fc1cccc(NC(=S)NCc2ccc(Cl)cc2)c1	2.5*	-13	1.1	0.9	-150	5
CC(C)(C)c1ccc(C(=O)Nc2ncn[nH]2)cc1	1.1	-57	1.6	1.2	-7	-21
Cc1ccccc1NC(=O)NCC1CCN(c2ccc(S(=O)(=O)N3CCOCC3)cc2)CC1	1.5	-9	1.1	.	-50	.
COc1ccc(Cl)cc1NC(=O)CN1C(=O)NC(Cc2c[nH]c3ccccc23)C1=O (centres undefined)	1	-15	1.2	.	-1	.
CCN(Cc1ccccc1)c1ccc(N=Nc2nn(C)c(C)c2[N+](=O)[O-])cc1	0.66	35	0.65	0.9	34	6
